Most compounds without a hit are left out; they make up all but 1% or so of the library.
PDI inh – blocks human protein disulfide isomerase activity. P07237. PDI insulin aggregation turbidity, A650, 90 min. inhibition, % at 10 µM. 350,000 tested, 0.052% active;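 active = mean inhibition across replicates of 30% or more, whatever share of single replicates reach that level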
RAD52 inh – RAD52 (human) annealing inhibition; 360,000 tested, 0.46% active; inhibition, % at 18.7 µM; P43351; recombinant RAD52 DNA annealing, FRET fluorescence;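 active = every replicate showing at least 50% inhibition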
ERp5 inh – blocks human ERp5 reductase activity on insulin; Q15084; ERp5 insulin aggregation, absorbance 650 nm, 90 min; inhibition, % at 9.99 µM; 350,000 tested, 0.05% active;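 active = mean replicate inhibition above about 25%, with every replicate also reaching it, limit read from the data, passing the limit was not always enough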
Target sequence (Q15084 whole entry, looked up): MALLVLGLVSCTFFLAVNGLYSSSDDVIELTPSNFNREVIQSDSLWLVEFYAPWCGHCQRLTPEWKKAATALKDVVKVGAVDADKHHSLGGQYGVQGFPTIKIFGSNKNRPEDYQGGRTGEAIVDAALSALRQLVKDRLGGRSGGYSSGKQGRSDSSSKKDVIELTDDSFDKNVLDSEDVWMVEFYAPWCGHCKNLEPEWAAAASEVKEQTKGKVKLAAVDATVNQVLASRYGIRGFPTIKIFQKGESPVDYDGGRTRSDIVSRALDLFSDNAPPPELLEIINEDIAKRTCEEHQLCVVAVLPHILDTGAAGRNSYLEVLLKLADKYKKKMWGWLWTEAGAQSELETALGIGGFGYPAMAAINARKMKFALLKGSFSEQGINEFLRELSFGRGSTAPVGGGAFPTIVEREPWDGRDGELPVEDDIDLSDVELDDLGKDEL
RAD54 branch – blocks human RAD54 Holliday junction branch migration; FAM/BHQ fluorescence; inhibition, % at 10.4 µM; 360,000 tested, 0.14% active; AID 602329;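 active = mean normalized replicate activity at least 40 and at least half of replicates scoring 40 or more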;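 also: 0% = median of neutral control wells and 100% = median of positive control wells; inhibitors cause a drop in the FAM fluorescence signal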
CAL PDZ FP-1 – blocks peptide binding to the human CAL PDZ domain; Q9HD26; purified CAL PDZ, TMR-peptide fluorescence polarization, 1 h; inhibition, % at 24.9 µM; 300,000 tested, 0.92% active;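 active = mean inhibition of at least 30% with at least half of replicates also reaching 30%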;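 also: 0% = DMSO neutral control and 100% = excess unlabeled competitor peptide PRC23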
CAL PDZ FP-2 – blocks peptide binding to human CAL PDZ domain; purified CAL PDZ, TMR-peptide fluorescence polarization, 1 h; Q9HD26; inhibition, % at 20 µM; 330,000 tested, 0.02% active; AID 504414;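 active = highest replicate inhibition of at least 40%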;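 also: plate controls were DMSO neutral control wells for no effect and unlabeled competitor peptide control wells for full effect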
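Material – purified CerCALP PDZ construct · Detection – FP readout, S and P plane fluorescence · Measure – percent inhibition from loss of millipolarization · Controls – unlabelled peptide for full inhibition, DMSO wells as neutral · Probe or stimulus – TMR-labelled reporter peptide T*-PRC34 bound in PDZ groove · Times – 1 h at RT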
Starred values were filed as active, the others as inactive; x = no result given; + = active, no number.

SMILES	PDI inh	RAD52 inh	ERp5 inh	RAD54 branch	CAL PDZ FP-1	CAL PDZ FP-2
COCn1c(-c2ccc(OC)cc2)nc2ccccc21	3	x	x	4	107*	x
CN(C)C(=O)c1cccc(-c2ccc3c(c2)[C@H]2[C@H](CCN2C(=O)c2ccccc2)[C@@H](CO)N3C)c1	x	-14	-6	-2	x	x
C=Cc1cc2c(cc1O)CCC1C2CCC2(C)C(O)CCC12 (centres undefined)	2	16	1	x	1	-1
C[C@@H]1CN([C@H](C)CO)S(=O)(=O)c2ccc(C#Cc3ccc(F)cc3)cc2O[C@@H]1CN(C)C(=O)CN(C)C	x	65*	1	5	x	x
CC(C)NC(=O)N(C)C[C@@H]1Oc2ccc(NC(=O)Nc3cccc4ccccc34)cc2C(=O)N([C@@H](C)CO)C[C@@H]1C	x	-16	1	-3	x	x
COC(=O)C(NC(=O)c1ccco1)(Nc1nc(C2CC2)cs1)C(F)(F)F (centres undefined)	-6	x	x	0	37*	-2
O=[N+]([O-])c1cc(-c2cnc3ccccc3n2)ccc1Oc1ccc(Cl)cc1	5	-1	-7	x	+	-1
CC(C)CCN1C(=O)c2ccc(C(=O)Nc3ccc(Br)cc3C(=O)O)cc2C1=O	-3	-4	1	1	x	-1
O=C1CCCCCC1C1(O)C(=O)Nc2ccc(Br)cc21 (centres undefined)	3	x	x	-16	57*	-2
C[C@@H]1CN([C@@H](C)CO)C(=O)c2cc(NC(=O)Nc3ccc(C(F)(F)F)cc3)ccc2O[C@H]1CN(C)Cc1ccc(C(F)(F)F)cc1	x	-28	2	0	x	x
O=C(COC(=O)/C=C/c1ccc(Cl)c(Cl)c1)NC1CCCC1	-5	-10	6	1	-7	0
CCn1c(SCc2ccc(C)cc2)nnc1C1CCN(S(=O)(=O)c2ccc(OC)cc2)CC1	1	x	x	1	2	-1
c1ccc(-c2nc3ccccc3nc2-c2ccc(CN3CCC(c4nc5ccccc5[nH]4)CC3)cc2)cc1	x	-13	-1	x	x	x
O=C1C[C@@](C(=O)NCCN2CCOCC2)(c2ccc([N+](=O)[O-])cc2)[C@@H](c2ccc(CO)cc2I)N1CC12CC3CC(CC(C3)C1)C2	x	58*	3	-11	x	x
COc1cccc(CN2[C@H](CO)[C@H](c3ccccc3)C23CN(C(=O)C2CCCCC2)C3)c1	x	-5	1	x	x	x
CCOC(=O)c1c(NC(C)=O)sc2c(OC)c(Br)ccc12	2	-17	0	3	-2	1
C[C@@H](NC(=O)C[C@H]1C[C@@H]2c3cc(NC(=O)Nc4ccccc4F)ccc3O[C@@H]2[C@@H](CO)O1)c1ccccc1	x	15	6	-1	x	x
O=c1cc(-c2ccccc2F)nc(-c2ccccc2F)o1	11	-3	0	x	34*	-2
CC(=O)N(C)C[C@H]1Oc2ncc(-c3cccc(C#N)c3)cc2C(=O)N([C@H](C)CO)C[C@H]1C	x	-2	-6	-12	x	x
N#CCc1ccc(OC(=O)Nc2ccccc2)cc1	-5	-9	0	-4	114*	x
COc1cccc(S(=O)(=O)N[C@H]2C=C[C@H](CC(=O)NCc3ccccc3)O[C@@H]2CO)c1	x	-2	3	-5	x	x
Nc1ccc(N2CCOCC2)c2nonc12	66*	-31	22	4	-2	2
CC(=O)N1CCN(C(=O)COc2ccc(N(C)S(=O)(=O)c3cccs3)cc2)CC1	-1	3	2	x	x	-2
COC(=O)C[C@@H]1CC[C@@H]2[C@H](COC[C@@H](O)CN2S(=O)(=O)c2ccccc2C)O1	x	-10	1	9	x	x
COc1cccc(CNC(=O)c2cc3c(c(-c4cccc(-c5ccncc5)c4)n2)[C@H](CCO)N([S@@](=O)C(C)(C)C)C3)c1	x	23	-3	5	x	x
SMILES	PDI inh	RAD52 inh	ERp5 inh	RAD54 branch	CAL PDZ FP-1	CAL PDZ FP-2
COc1ccc(CN(C)C[C@@H]2Oc3ccc(NC(=O)Nc4ccccc4)cc3C(=O)N([C@H](C)CO)C[C@H]2C)cc1	x	22	3	57*	x	x
CC(C)(C)S(=O)(=O)c1cnc2c(-c3ccsc3)cnn2c1N	0	-10	4	x	48*	0
O=C(COC(=O)c1cnccn1)Nc1ncc(C(F)(F)F)cc1Cl	-6	-31	1	-27	55*	-1
CCN1/C(=C/C(C)=O)Sc2ccc(OC)cc21	16	x	x	5	48*	-1
C[C@@H]1CN([C@H](C)CO)C(=O)Cc2cc(NC(=O)c3ccncc3)ccc2O[C@H]1CN(C)Cc1ccncc1	x	3	-1	10	x	x
Cc1ccccc1N(C(=O)c1csnn1)C(C(=O)NC1CCCC1)c1ccncc1 (centres undefined)	-6	-6	-5	-13	33*	-2
Cc1ccc(O)c(Nc2c3ccccc3nc3ccccc23)c1	-8	2	0	9	2	1
CCCc1cc(=O)oc2cc(C)cc(OCC(=O)NCc3cccnc3)c12	4	-17	14	7	41*	-2
CCOc1ccccc1C(=O)NCC(=O)OCC(=O)N1CCCC1	-5	-3	5	-2	44*	0
CSc1ccccc1C(=O)Nc1ccc2c(c1)CCC2	-4	-29	4	-12	68*	-3
O=C(c1ccc(OCC2CCCO2)cc1)N1CCN(c2ccccc2)CC1 (centres undefined)	-4	-17	-1	6	1	0
CC1(CSc2ccccc2)CC(=O)N1 (centres undefined)	-6	-7	-6	0	x	x
Cc1noc(C)c1S(=O)(=O)N(C)C[C@@H]1Oc2ccc(NC(=O)CCC(F)(F)F)cc2CC(=O)N([C@@H](C)CO)C[C@H]1C	x	6	0	-1	x	x
COc1ccc(-c2nc(N)ncc2-c2ccc(OC)c(OC)c2)c(O)c1	2	0	3	-1	59*	x
O=C(NC(=S)Nc1ccc(S(=O)(=O)Nc2nccs2)cc1)c1ccc(F)cc1	5	-20	6	x	54*	-2
CCCCn1c(N)c(N(C)C(=O)C2CCCC2)c(=O)[nH]c1=O	-19	-3	x	0	43*	0
CCC(=O)Nc1ccc2c(c1)C(=O)N(C)[C@H]1CC[C@@H](CC(=O)NCC3CC3)O[C@H]1CO2	x	2	36*	-20	x	x
Nc1nnc(SCC(=O)Nc2cc(S(=O)(=O)N3CCOCC3)ccc2N2CCCC2)s1	8	-34	1	2	68*	-3
C=CCNC(=S)NCc1ccccc1OC	-6	-55	0	x	70*	0
C[C@H]1CN([C@@H](C)CO)S(=O)(=O)c2ccc(C#CC3CC3)cc2O[C@@H]1CN(C)C(=O)c1cccnc1	x	8	7	-4	x	x
COc1ccc(CN(C)C[C@@H]2Oc3ccc(NC(=O)Nc4ccc5c(c4)OCO5)cc3C(=O)N([C@H](C)CO)C[C@H]2C)cc1	x	1	0	67*	x	x
O=C(C[C@H]1CC[C@H]2[C@@H](COC[C@@H](O)CN2C(=O)c2ccccc2F)O1)NCc1ccc(Cl)c(Cl)c1	x	x	x	-9	x	x
